According to ChEMBL document CHEMBL5154715, “Phenolic Lipids Derived from Cashew Nut Shell Liquid to Treat Metabolic Diseases” (J Med Chem, 2022):
The source made the active and inactive calls. No cut-off for these calls is given here.

Columns and labels:
Danio rerio [1] = assay: In vivo agonist activity at human GFP-tagged PPARalpha in transgenic zebrafish assessed as increase in GFP expression in muscle at 1.5 uM measured after 14 hrs by microscopy
[2] = Tmax in C57BL/6 mouse at 40 mg/kg, ip […] by LC-MS/MS analysis; assay type: ADME, organism-based; details: in vivo
[3] = Relative bioavailability in C57BL/6 mouse at 100 mg/kg […] by LC-MS/MS analysis; assay type: ADME, organism-based; details: in vivo
[4] = molecular target: T1, Peroxisome proliferator-activated receptor alpha (Mus musculus) (UniProt P23204); assay: Agonist activity at human PPARalpha in mouse hepatocytes assessed as induction of cd36 mRNA expression at 50 uM incubated for 16 hrs by quantitative real-time PCR analysis; assay type: cell-based; details: Hepatocyte, filed as agonist
T1 sequence (whole entry): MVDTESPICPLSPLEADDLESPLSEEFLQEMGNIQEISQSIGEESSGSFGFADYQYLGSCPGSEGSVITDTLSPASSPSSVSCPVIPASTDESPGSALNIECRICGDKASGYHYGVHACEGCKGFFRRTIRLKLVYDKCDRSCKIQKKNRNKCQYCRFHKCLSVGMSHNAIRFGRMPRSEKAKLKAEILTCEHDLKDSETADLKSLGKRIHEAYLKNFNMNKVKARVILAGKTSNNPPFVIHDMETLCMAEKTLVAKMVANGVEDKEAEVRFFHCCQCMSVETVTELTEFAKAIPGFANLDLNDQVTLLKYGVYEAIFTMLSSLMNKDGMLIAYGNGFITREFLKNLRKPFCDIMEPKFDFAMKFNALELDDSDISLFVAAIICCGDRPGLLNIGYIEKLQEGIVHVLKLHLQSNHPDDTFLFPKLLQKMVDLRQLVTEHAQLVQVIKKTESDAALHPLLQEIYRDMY
Outline: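 Collagenase-perfused mouse primary hepatocytes from WT mice, plated 2 h in attachment medium, overnight in M199 with 5% charcoal-stripped FBS and 1 nM insulin. Treated next day in serum-free M199 with 50 μM compound for 16 h. RNA qPCR (SYBR Green), comparative Ct method.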

Danio rerio [5] = assay: In vivo agonist activity at human GFP-tagged PPARalpha in transgenic zebrafish assessed as increase in GFP expression in heart at 0.5 uM measured after 14 hrs by microscopy
[6] = molecular target: T2, Peroxisome proliferator-activated receptor gamma (Mus musculus) (UniProt P37238); assay: Agonist activity at human PPARgamma in mouse 3T3-L1 cells assessed as induction of Glut4 mRNA expression at 25 uM incubated for 11 days by quantitative real-time PCR analysis; details: filed as agonist, time 11.0 day
T2 sequence (whole entry): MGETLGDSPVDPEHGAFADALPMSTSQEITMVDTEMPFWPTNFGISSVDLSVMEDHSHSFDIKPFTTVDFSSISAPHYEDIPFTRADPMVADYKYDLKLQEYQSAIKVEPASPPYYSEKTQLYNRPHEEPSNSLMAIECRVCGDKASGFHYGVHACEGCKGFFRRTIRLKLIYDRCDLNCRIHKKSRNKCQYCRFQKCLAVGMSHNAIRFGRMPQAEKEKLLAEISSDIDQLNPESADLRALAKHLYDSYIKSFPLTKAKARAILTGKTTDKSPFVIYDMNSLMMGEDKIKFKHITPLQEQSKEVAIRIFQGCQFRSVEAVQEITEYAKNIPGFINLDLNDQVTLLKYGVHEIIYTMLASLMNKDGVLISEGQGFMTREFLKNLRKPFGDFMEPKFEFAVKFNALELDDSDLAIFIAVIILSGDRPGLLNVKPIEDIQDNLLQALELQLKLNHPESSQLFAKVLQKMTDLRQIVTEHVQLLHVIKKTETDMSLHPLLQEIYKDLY

SMILES	Activity (Danio rerio [1])	Tmax [2] [min]	bioavailability [3] [%]	Activity [4]	Activity (Danio rerio [5])	Activity [6]
CCCCCCCCCCCCCCCc1cccc(OC(C)=O)c1C(=O)O	Active	–	–	–	–	–
CCCCCCCCCCCCCCCc1cccc(OC(C)(C)C(=O)O)c1	–	30	38	Active	Active	Active
